# From ChEMBL document CHEMBL4229380, “Arylureas derived from colchicine: Enhancement of colchicine oncogene downregulation activity” (Eur J Med Chem, 2018)
# Assays:
# HT-29 [1] = assay: Antiproliferative activity against human HT-29 cells after 2 days by MTT assay; type: functional, cell-based; details: HT-29, 48 h
# In short: (§1)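 Cells (5×10^3 per well) in DMEM with 10% FBS, glucose, glutamine and antibiotics were exposed to serial dilutions (stocks in DMSO) for 2 days at 37 °C, 5% CO2. MTT was added for 3 h, formazan was dissolved in DMSO and absorbance read at 490 nm. Viability was taken as % of untreated cells. IC50 was read graphically from three independent experiments.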
# MCF7 = assay: Antiproliferative activity against human MCF7 cells after 2 days by MTT assay; type: functional, cell-based; details: MCF7, 48 h; in short: as §1
# HeLa = assay: Antiproliferative activity against human HeLa cells after 2 days by MTT assay; type: functional, cell-based; details: 48 h; in short: as §1
# HEK293 = assay: Antiproliferative activity against human HEK293 cells after 2 days by MTT assay; type: cell-based; details: HEK293, 48 h; in short: as §1
# HT-29 [2] = assay: Induction of apoptosis in human HT-29 cells assessed as viable cells at 20 nM after 48 hrs by Annexin V-FITC staining-based flow cytometric analysis (reference value: 82 +/- 1%); type: functional; details: HT-29, 48 h, read-out: Activity
# HT-29 [3] = assay: Induction of apoptosis in human HT-29 cells assessed as apoptotic cells at 20 nM after 48 hrs by Annexin V-FITC staining-based flow cytometric analysis (reference value: 13 +/- 3%); type: functional
# HT-29 [4] = assay: Induction of apoptosis in human HT-29 cells assessed as necrotic cells at 20 nM after 48 hrs by Annexin V-FITC staining-based flow cytometric analysis (reference value: 2 +/- 6%); type: functional
# HT-29 [5] = assay: Induction of apoptosis in human HT-29 cells assessed as viable cells at 5 nM after 48 hrs by Annexin V-FITC staining-based flow cytometric analysis (reference value: 82 +/- 1%); type: functional; details: HT-29, 48 h, read-out: Activity
# HT-29 [6] = assay: Induction of apoptosis in human HT-29 cells assessed as apoptotic cells at 5 nM after 48 hrs by Annexin V-FITC staining-based flow cytometric analysis (reference value: 13 +/- 3%); type: functional
# HT-29 [7] = assay: Induction of apoptosis in human HT-29 cells assessed as necrotic cells at 5 nM after 48 hrs by Annexin V-FITC staining-based flow cytometric analysis (reference value: 2 +/- 6%); type: functional
# HT-29 [8] = assay: Effect on c-MYC gene expression in human HT-29 cells assessed as c-MYC level at 5 nM after 48 hrs by RT-qPCR analysis; type: functional
# In short: (§2)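 HT-29 cells at 70–80% confluence were seeded at 1.5×10^5 per well and left 24 h, then treated 48 h, with DMSO as control. Total RNA was extracted and VEGF-A, c-Myc and hTERT were quantified by TaqMan qPCR, normalized to β-actin and to living cell number. Results are % expression versus control, at least three measurements.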
# HT-29 [9] = assay: Effect on hTERT gene expression in human HT-29 cells assessed as hTERT level at 5 nM after 48 hrs by RT-qPCR analysis; type: functional; in short: as §2
# HT-29 [10] = assay: Effect on VEGF gene expression in human HT-29 cells assessed as VEGF level at 5 nM after 48 hrs by RT-qPCR analysis; type: functional; in short: as §2
# HT-29 [11] = assay: Effect on c-MYC protein expression in human HT-29 cells assessed as c-MYC level at 5 nM after 48 hrs by ELISA; type: functional
# In short: (§3)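 HT-29 cells (1.5×10^5 per well, 24 h pre-culture) were treated 48 h and washed in PBS. They were lysed in Tris pH 7.4 buffer with detergents, phosphatase inhibitors, PMSF and protease inhibitors. Lysates were adjusted to 200 µg/mL protein (Bradford) and total c-Myc or VEGFR-2 was measured by sandwich ELISA kit. Values are % of DMSO control, ≥3 measurements.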
# HT-29 [12] = assay: Effect on VEGFR2 protein expression in human HT-29 cells assessed as VEGFR2 level at 5 nM after 48 hrs by ELISA; type: functional; in short: as §3
# HT-29 [13] = assay: Effect on VEGF protein expression in human HT-29 cells assessed as secreted VEGF level in culture media at 5 nM after 48 hrs by ELISA
# HT-29 [14] = assay: Induction of apoptosis in human HT-29 cells assessed as viable cells at 500 nM after 48 hrs by Annexin V-FITC staining-based flow cytometric analysis (reference value: 82 +/- 1%); type: functional; details: HT-29, 48 h, read-out: Activity
# HT-29 [15] = assay: Induction of apoptosis in human HT-29 cells assessed as apoptotic cells at 500 nM after 48 hrs by Annexin V-FITC staining-based flow cytometric analysis (reference value: 13 +/- 3%); type: functional
# HT-29 [16] = assay: Induction of apoptosis in human HT-29 cells assessed as necrotic cells at 500 nM after 48 hrs by Annexin V-FITC staining-based flow cytometric analysis (reference value: 2 +/- 6%); type: functional
# HT-29 [17] = assay: Induction of apoptosis in human HT-29 cells assessed as viable cells at 1000 nM after 48 hrs by Annexin V-FITC staining-based flow cytometric analysis (reference value: 82 +/- 1%); type: functional; details: HT-29, 48 h, read-out: Activity
# HT-29 [18] = assay: Induction of apoptosis in human HT-29 cells assessed as apoptotic cells at 1000 nM after 48 hrs by Annexin V-FITC staining-based flow cytometric analysis (reference value: 13 +/- 3%); type: functional
# HT-29 [19] = assay: Induction of apoptosis in human HT-29 cells assessed as necrotic cells at 1000 nM after 48 hrs by Annexin V-FITC staining-based flow cytometric analysis (reference value: 2 +/- 6%); type: functional
IC50 (HT-29 [1]),IC50 (MCF7),IC50 (HeLa),SMILES,IC50 (HEK293),viability at 0.005 µM (HT-29 [5]),Activity (HT-29 [6]),Activity (HT-29 [7]),Activity (HT-29 [8]),Activity (HT-29 [9]),Activity (HT-29 [10]),Activity (HT-29 [11]),Activity (HT-29 [12]),Activity (HT-29 [13]),further results
2.6 µM,1.8 µM,1.7 µM,COc1cc2c(c(OC)c1OC)-c1ccc(OC)c(=O)cc1[C@@H](NC(=O)Nc1cc(C(F)(F)F)cc(C(F)(F)F)c1)CC2,1.5 µM,–,–,–,–,–,–,–,–,–,viability at 0.02 µM (HT-29 [2]): 96%; Activity (HT-29 [3]): 4%; Activity (HT-29 [4]): 1%
0.005 µM,0.01 µM,0.01 µM,COc1cc2c(c(OC)c1OC)-c1ccc(OC)c(=O)cc1[C@@H](NC(=O)Nc1ccc(F)cc1)CC2,0.013 µM,51%,47%,2%,52%,70%,59%,105%,63%,55%,–
0.838 µM,0.185 µM,0.304 µM,CCc1cccc(CC)c1NC(=O)N[C@H]1CCc2cc(OC)c(OC)c(OC)c2-c2ccc(OC)c(=O)cc21,0.801 µM,–,–,–,–,–,–,–,–,–,viability at 0.5 µM (HT-29 [14]): 67%; Activity (HT-29 [15]): 32%; Activity (HT-29 [16]): 1%
0.004 µM,0.013 µM,0.0065 µM,COc1ccc(NC(=O)N[C@H]2CCc3cc(OC)c(OC)c(OC)c3-c3ccc(OC)c(=O)cc32)cc1,0.014 µM,64%,35%,1%,55%,91%,70%,61%,95%,44%,–
1.2 µM,1.2 µM,1.4 µM,COc1ccccc1NC(=O)N[C@H]1CCc2cc(OC)c(OC)c(OC)c2-c2ccc(OC)c(=O)cc21,1.2 µM,–,–,–,–,–,–,–,–,–,viability at 1 µM (HT-29 [17]): 55%; Activity (HT-29 [18]): 44%; Activity (HT-29 [19]): 1%
